The source of these data is ChEMBL document CHEMBL3877293, “Synthesis and Antineoplastic Evaluation of Novel Unsymmetrical 1,3,4-Oxadiazoles” (J Med Chem, 2016).

A short description of test [1]: Antiproliferative activity against human HeLa cells after 72 hrs by XTT assay. The class given is functional, cell-based. The procedure, abridged: (§1)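 Cells plated at 1500–2000 per well by doubling time, treated after 24 h with a concentration series in six triplicate wells, and incubated 72 h without a medium change. XTT reagent was then added for 4 h at 37 °C and absorbance read at 490 nm. IC50 is the concentration halving absorbance versus untreated cells. Experiments run in triplicate.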

Test [2] can be described thus: Antiproliferative activity against human MCF7 cells after 72 hrs by XTT assay. The class given is functional, cell-based. The note with it: MCF7, 72 h. Put shortly:
as §1

In the case of `Cc1ccc(Cc2nnc(-c3c[nH]c4c3Cc3ccccc3-4)o2)cc1`, the 50% inhibitory concentration (IC50) is over 10 µM in test [1] and 4.25 µM in test [2].
In the same order, the values of `Clc1ccc(Cc2nnc(-c3c[nH]c4c3Cc3ccccc3-4)o2)cc1` are over 10 µM and over 10 µM.
The like results for `c1ccc2c(c1)Cc1c(-c3nnc(C4CCCCC4)o3)c[nH]c1-2` were, in that order, over 10 µM and over 10 µM.
The like results for `Cc1[nH]c2c(c1-c1nnc(-c3ccccc3)o1)Cc1cc(Br)ccc1-2` were, in that order, 0.51 µM and 4.26 µM.
Turning to `COc1ccc2c(c1)-c1[nH]c(C)c(-c3nnc(-c4ccccc4)o3)c1C2`, the IC50 in test [1] and in test [2] was over 10 µM throughout.
As to `CC(C)(C)c1ccc(-c2nnc(-c3c[nH]c4c3Cc3ccccc3-4)o2)cc1`, the IC50 is 3.4 µM in test [1] and 9.5 µM in test [2].
`c1ccc(-c2nnc(-c3nn(-c4ccccc4)c4c3Cc3ccccc3-4)o2)cc1`: the IC50 is over 10 µM in test [1] and 7.59 µM in test [2].
Take `Clc1ccc(-c2nnc(-c3c[nH]c4c3Cc3ccccc3-4)o2)cc1`: the IC50 in test [1] and in test [2] was over 10 µM in each case.
In the case of `Cc1ccc2c(c1)Cc1c-2[nH]c(C)c1-c1nnc(-c2ccccc2)o1`, the IC50 in test [1] was 5.3 µM; in test [2] it was over 10 µM.
The like results for `Clc1cccc(-c2nnc(-c3c[nH]c4c3Cc3ccccc3-4)o2)c1` were, in that order, over 10 µM and over 10 µM.
Regarding `c1ccc(Cc2nnc(-c3c[nH]c4c3Cc3ccccc3-4)o2)cc1`, the IC50 in test [1] and in test [2] was over 10 µM in each case.
As for `Cc1[nH]c2c(c1-c1nnc(-c3ccccc3)o1)Cc1cc(Cl)ccc1-2`, the IC50 in test [1] was 4.5 µM; in test [2] it was over 10 µM.
Consider `COc1cc(-c2nnc(-c3c[nH]c4c3Cc3ccccc3-4)o2)cc(OC)c1OC`, for which the IC50 in test [1] and in test [2] was over 10 µM in each case.
Consider `Clc1ccc(-c2nnc(-c3c[nH]c4c3Cc3ccccc3-4)o2)cc1Cl`, for which the IC50 in test [1] and in test [2] was over 10 µM throughout.
In the case of `Cn1nc(-c2nnc(-c3ccccc3)o2)c2c1-c1ccccc1C2`, the IC50 in test [1] and in test [2] was over 10 µM in each case.
Turning to `Cc1[nH]c2c(c1-c1nnc(-c3ccccc3)o1)Cc1cc(C3CC3)ccc1-2`, the results for the IC50 in test [1] and in test [2] were 1.58 µM and 2.31 µM, respectively.
